ChEMBL document CHEMBL1136788, “A novel antibacterial 8-chloroquinolone with a distorted orientation of the N1-(5-amino-2,4-difluorophenyl) group” (2003)
In brackets after ≈: the same amount, converted by molar mass.

Experiments:
Assay type in all cases: functional
[1] = Tested for in vitro antibacterial activity against Gram (+) bacteria
Outline: (§1)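 Value is the geometric mean of MICs over a panel: 14 Gram (–) or 13 Gram (+) strains. MICs came from NCCLS agar dilution in Mueller Hinton medium (10% horse blood added for S. pneumoniae), with twofold dilutions from 128 to 0.002 μg/mL. Inoculum was about 10^4 organisms, at 37 °C for 18 h; endpoint was no visible growth.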

[2] = In vitro antibacterial activity against Gram (-) bacteria; outline: as §1
Streptococcus pneumoniae = assay: Tested for in vitro antibacterial activity against Streptococcus pneumoniae W1466
Outline: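 Agar dilution per NCCLS in Mueller Hinton medium supplemented with 10% horse blood. Twofold dilutions spanned 128–0.002 μg/mL. Inoculum was about 10^4 organisms, incubated at 37 °C for 18 h. MIC was the lowest concentration with no visible growth.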

Pseudomonas aeruginosa = assay: Tested for in vitro antibacterial activity against Pseudomonas aeruginosa W348
Outline: (§2)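 Agar dilution per NCCLS. Twofold serial dilutions (128–0.002 μg/mL) were made in Mueller Hinton medium. Plates were inoculated with about 10^4 organisms and incubated at 37 °C for 18 h. MIC was the lowest concentration giving no visible growth.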

Staphylococcus aureus = assay: Tested for in vitro antibacterial activity against methicillin resistant Staphylococcus aureus W9501
Outline: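 Agar dilution per NCCLS standard method in Mueller Hinton medium; two-fold serial dilutions of test compound from 128 to 0.002 μg/mL. Plates inoculated with about 10^4 organisms, incubated 37 °C for 18 h. MIC read as lowest concentration giving no visible growth on the plate.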

Escherichia coli = assay: Tested for in vitro antibacterial activity against Escherichia coli W9523; outline: as §2

Row | SMILES | GM-MIC [1] [µg/mL] | GM-MIC [2] [µg/mL] | MIC (Streptococcus pneumoniae) [µg/mL] | MIC (Pseudomonas aeruginosa) [µg/mL] | MIC (Staphylococcus aureus) [µg/mL] | MIC (Escherichia coli) [µg/mL]
1 | NC1CCN(c2nc3c(cc2F)c(=O)c(C(=O)O)cn3-c2ccc(F)cc2F)C1 (configuration not stated) [TOSUFLOXACIN] | 0.44 | 0.12 | – | – | – | –
2 | Nc1cc(-n2cc(C(=O)O)c(=O)c3cc(F)c(N4CCNCC4)nc32)c(F)cc1F | 5.81 | 1.72 | – | – | – | –
3 | N[C@@H]1[C@H]2CN(c3nc4c(cc3F)c(=O)c(C(=O)O)cn4-c3ccc(F)cc3F)C[C@@H]12 [TROVAFLOXACIN] | 0.29 | 0.3 | 0.25 (≈ 0.6 µM) | 16 (≈ 38.4 µM) | 128 (≈ 307 µM) | > 128
4 | Nc1cc(-n2cc(C(=O)O)c(=O)c3cc(F)c(N4CC[C@H](N)C4)nc32)ccc1F | 0.45 | 0.14 | – | – | – | –
5 | Nc1cc(-n2cc(C(=O)O)c(=O)c3cc(F)c(N4CCNCC4)cc32)c(F)cc1F | 1.05 | 0.15 | – | – | – | –
6 | Nc1cc(-n2cc(C(=O)O)c(=O)c3cc(F)c(N4CC(N)C4)nc32)c(F)cc1F | 0.65 | 0.15 | – | – | – | –
7 | NC1CN(c2c(F)cc3c(=O)c(C(=O)O)cn(-c4ccc(F)cc4F)c3c2Cl)C1 | 0.13 | 0.06 | 0.03 (≈ 0.0708 µM) | 16 (≈ 37.8 µM) | 8 (≈ 18.9 µM) | 32 (≈ 75.5 µM)
8 | CCNC1CN(c2c(F)cc3c(=O)c(C(=O)O)cn(-c4cc(N)c(F)cc4F)c3c2Cl)C1 | 0.12 | 0.08 | – | – | – | –
9 | Nc1cc(-n2cc(C(=O)O)c(=O)c3cc(F)c(N4CC(N)C4)c(Cl)c32)c(F)cc1F | 0.07 | 0.03 | 0.008 (≈ 0.0182 µM) | 1 (≈ 2.28 µM) | 1 (≈ 2.28 µM) | 1 (≈ 2.28 µM)
10 | O=C(O)c1cn(C2CC2)c2cc(N3CCNCC3)c(F)cc2c1=O [CIPROFLOXACIN] | 0.99 | 0.04 | 1 (≈ 3.02 µM) | – | 128 (≈ 386 µM) | 128 (≈ 386 µM)
11 | Nc1cc(-n2cc(C(=O)O)c(=O)c3cc(F)c(N4CCNCC4)c(Cl)c32)c(F)cc1F | 1.61 | 0.52 | – | – | – | –
12 | Nc1cc(-n2cc(C(=O)O)c(=O)c3cc(F)c(N4CC[C@H](N)C4)c(Cl)c32)c(F)cc1F | 1.16 | 1.21 | – | – | – | –
13 | CN(C)C1CN(c2c(F)cc3c(=O)c(C(=O)O)cn(-c4cc(N)c(F)cc4F)c3c2Cl)C1 | 0.12 | 0.22 | – | – | – | –
14 | CC1(N)CN(c2c(F)cc3c(=O)c(C(=O)O)cn(-c4cc(N)c(F)cc4F)c3c2Cl)C1 | 0.1 | 0.06 | – | – | – | –
15 | Nc1c(F)ccc(-n2cc(C(=O)O)c(=O)c3cc(F)c(N4CC[C@H](N)C4)nc32)c1F | 1.61 | 0.32 | – | – | – | –

Now from value to molecule, other results behind:

Row | GM-MIC [1] [µg/mL] | GM-MIC [2] [µg/mL] | SMILES | MIC (Streptococcus pneumoniae) [µg/mL] | MIC (Pseudomonas aeruginosa) [µg/mL] | MIC (Staphylococcus aureus) [µg/mL] | MIC (Escherichia coli) [µg/mL]
16 | 0.07 | 0.04 | Nc1cc(-n2cc(C(=O)O)c(=O)c3cc(F)c(N4CC(N)C4)c(Br)c32)c(F)cc1F | – | – | – | –
17 | 0.34 | 0.22 | Nc1cc(-n2cc(C(=O)O)c(=O)c3cc(F)c(N4CC[C@H](N)C4)c(F)c32)c(F)cc1F | – | – | – | –
18 | 3.22 | 1.81 | Nc1cc(-n2cc(C(=O)O)c(=O)c3cc(F)c(N4CC[C@H](N)C4)nc32)c(F)c(F)c1F | – | – | – | –
19 | 0.49 | 0.12 | Nc1cc(-n2cc(C(=O)O)c(=O)c3cc(F)c(N4CC(N)C4)cc32)c(F)cc1F | – | – | – | –
20 | 0.22 | 0.14 | Nc1cc(-n2cc(C(=O)O)c(=O)c3cc(F)c(N4CC[C@H](N)C4)cc32)c(F)cc1F | – | – | – | –
21 | 2.6 | 0.39 | Nc1cc(-n2cc(C(=O)O)c(=O)c3cc(F)c(N4CCNCC4)c(F)c32)c(F)cc1F | – | – | – | –
22 | 1.99 | 0.86 | Nc1ccc(F)c(-n2cc(C(=O)O)c(=O)c3cc(F)c(N4CC[C@H](N)C4)nc32)c1 | – | – | – | –
23 | 0.26 | 0.1 | Nc1cc(-n2cc(C(=O)O)c(=O)c3cc(F)c(N4CC[C@H](N)C4)nc32)c(F)cc1F | – | – | – | –
24 | 0.42 | 0.08 | Nc1cc(-n2cc(C(=O)O)c(=O)c3cc(F)c(N4CC(N)C4)c(F)c32)c(F)cc1F | – | – | – | –
25 | 0.09 | 0.03 | Cc1c(N2CC(N)C2)c(F)cc2c(=O)c(C(=O)O)cn(-c3cc(N)c(F)cc3F)c12 | – | – | – | –
26 | 0.08 | 0.04 | CNC1CN(c2c(F)cc3c(=O)c(C(=O)O)cn(-c4cc(N)c(F)cc4F)c3c2Cl)C1 | – | – | – | –
